ChEMBL document CHEMBL1134350, “seco-Cyclothialidines: new concise synthesis, inhibitory activity toward bacterial and human DNA topoisomerases, and antibacterial properties” (J Med Chem, 2001)
Converted amounts (≈) assume the structure as drawn.

Experiments:
[1] = tested on: Escherichia coli; test: Antibacterial activity against Escherichia coli Neumann.; type: functional
Method in brief: (§1)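 Agar dilution MIC on IsoSensitest agar or Mueller Hinton agar with 10% horse blood and IsoVitaleX. Overnight cultures were grown in BHI broth for staphylococci and enterobacteria, or in BHI plus 10% bovine serum for streptococci and enterococci, then diluted 1:100. Compounds were tested at 0.125-64 µg/mL. Plates were incubated aerobically at 37 °C for about 20 h. MIC = first concentration with no visible growth.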

[2] = tested on: Enterococcus faecium; test: Antibacterial activity against Enterococcus faecium L4001.; type: functional; method in brief: as §1
[3] = tested on: Enterococcus faecalis; test: Antibacterial activity against Enterococcus faecalis 27251.; type: functional; method in brief: as §1
[4] = tested on: Enterococcus faecalis; test: Antibacterial activity against Enterococcus faecalis 27253.; type: functional; method in brief: as §1
[5] = tested on: Klebsiella pneumoniae; test: Antibacterial activity against Klebsiella pneumoniae 8085.; type: functional; method in brief: as §1
[6] = tested on: Klebsiella pneumoniae; test: Antibacterial activity against Klebsiella pneumoniae 63.; type: functional; method in brief: as §1
[7] = tested on: Proteus mirabilis; test: Antibacterial activity against Proteus mirabilis 1235.; type: functional; method in brief: as §1
[8] = tested on: Proteus vulgaris; test: Antibacterial activity against Proteus vulgaris 1017.; type: functional; method in brief: as §1
[9] = tested on: Staphylococcus aureus; test: Antibacterial activity against Staphylococcus aureus 133.; type: functional; method in brief: as §1
[10] = tested on: Staphylococcus aureus; test: Antibacterial activity against Staphylococcus aureus 25470.; type: functional; method in brief: as §1
[11] = tested on: Staphylococcus aureus; test: Antibacterial activity against Staphylococcus aureus 25701.; type: functional; method in brief: as §1
[12] = tested on: Staphylococcus aureus; test: Antibacterial activity against Staphylococcus aureus 44(25508).; type: functional; method in brief: as §1
[13] = tested on: Staphylococcus aureus; test: Antibacterial activity against Staphylococcus aureus 48 N.; type: functional; method in brief: as §1
[14] = tested on: Staphylococcus aureus; test: Antibacterial activity against Staphylococcus aureus 9TV.; type: functional; method in brief: as §1
[15] = tested on: Staphylococcus saprophyticus; test: Antibacterial activity against Staphylococcus saprophyticus 2916.; type: functional; method in brief: as §1
[16] = tested on: Streptococcus pyogenes; test: Antibacterial activity against Streptococcus pyogenes Wacker.; type: functional; method in brief: as §1
[17] = tested on: Streptococcus pyogenes; test: Antibacterial activity against Streptococcus pyogenes 4333.; type: functional; method in brief: as §1
[18] = tested on: Streptococcus pyogenes; test: Antibacterial activity against Streptococcus pyogenes 4851.; type: functional; method in brief: as §1
[19] = tested on: Streptococcus pyogenes; test: Antibacterial activity against Streptococcus pyogenes 7029.; type: functional; method in brief: as §1
[20] = tested on: Staphylococcus epidermidis; test: Antibacterial activity against Staphylococcus epidermidis 193.; type: functional; method in brief: as §1
[21] = tested on: Staphylococcus haemolyticus; test: Antibacterial activity against Staphylococcus haemolyticus 146.; type: functional; method in brief: as §1
[22] = tested on: Enterococcus faecium; test: Antibacterial activity against Enterococcus faecium 27266.; type: functional; method in brief: as §1
[23] = molecular target: DNA topoisomerase II (Homo sapiens, UniProt P11388+Q02880); test: […] human DNA Topoisomerase II; type: protein assay
Method in brief: (§2)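 Human topoisomerase reactions used supercoiled pBR322 (100 ng) with 1 unit enzyme in the supplier's reaction buffer and compounds in DMSO. Incubation was 30 min, stopped with SDS/sucrose dye.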

[24] = molecular target: T1, DNA topoisomerase 1 (Homo sapiens, UniProt P11387); test: Antibacterial activity against human DNA Topo I.; method in brief: as §2
T1 sequence (P11387 whole entry): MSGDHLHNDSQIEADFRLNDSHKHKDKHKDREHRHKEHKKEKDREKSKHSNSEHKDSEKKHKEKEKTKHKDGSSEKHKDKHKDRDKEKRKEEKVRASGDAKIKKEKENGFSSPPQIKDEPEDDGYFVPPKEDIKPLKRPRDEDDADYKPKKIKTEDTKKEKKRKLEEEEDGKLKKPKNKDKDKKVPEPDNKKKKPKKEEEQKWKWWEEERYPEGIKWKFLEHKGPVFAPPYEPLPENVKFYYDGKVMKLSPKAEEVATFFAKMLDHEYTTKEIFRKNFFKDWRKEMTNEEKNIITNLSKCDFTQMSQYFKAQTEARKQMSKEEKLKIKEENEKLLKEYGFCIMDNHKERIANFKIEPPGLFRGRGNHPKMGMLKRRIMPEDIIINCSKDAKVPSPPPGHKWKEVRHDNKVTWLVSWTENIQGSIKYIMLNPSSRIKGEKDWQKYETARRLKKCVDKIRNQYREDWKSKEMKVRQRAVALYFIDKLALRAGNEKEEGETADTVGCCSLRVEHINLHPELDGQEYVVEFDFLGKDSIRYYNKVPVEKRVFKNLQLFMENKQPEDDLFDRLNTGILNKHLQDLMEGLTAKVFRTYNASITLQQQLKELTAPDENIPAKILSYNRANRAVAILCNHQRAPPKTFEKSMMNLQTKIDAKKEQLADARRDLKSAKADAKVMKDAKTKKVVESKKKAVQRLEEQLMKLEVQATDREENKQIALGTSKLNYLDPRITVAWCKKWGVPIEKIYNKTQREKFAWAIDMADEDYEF

[25] = tested on: Enterococcus faecalis; test: Antibacterial activity against Enterococcus faecalis.; type: functional; method in brief: as §1
[26] = tested on: Staphylococcus aureus; test: Antibacterial activity against Staphylococcus aureus 25923.; type: functional; method in brief: as §1
[27] = tested on: Streptococcus pyogenes; test: Antibacterial activity against Streptococcus pyogenes.; type: functional; method in brief: as §1
[28] = tested on: Staphylococcus epidermidis; test: Antibacterial activity against Staphylococcus epidermidis.; type: functional; method in brief: as §1
[29] = tested on: Staphylococcus aureus; test: Antibacterial activity against Staphylococcus aureus QR-54.; type: functional; method in brief: as §1

MIC [1]	MIC [2]	MIC [3]	MIC [4]	MIC [5]	MIC [6]	MIC [7]	MIC [8]	MIC [9]	MIC [10]	MIC [11]	MIC [12]	MIC [13]	MIC [14]	MIC [15]	MIC [16]	MIC [17]	MIC [18]	MIC [19]	MIC [20]	Structure (SMILES)	also measured
> 64 µg/mL	> 64 µg/mL	> 64 µg/mL	> 64 µg/mL	> 64 µg/mL	> 64 µg/mL	> 64 µg/mL	> 64 µg/mL	> 64 µg/mL	> 64 µg/mL	> 64 µg/mL	> 64 µg/mL	> 64 µg/mL	> 64 µg/mL	> 64 µg/mL	> 64 µg/mL	64 µg/mL (≈ 100 µM)	> 64 µg/mL	> 64 µg/mL	> 64 µg/mL	COC(=O)c1c(Br)c(OC)cc(O)c1CSC[C@@H](Nc1nc(-c2ccc([N+](=O)[O-])cc2)cs1)C1=NOCCO1	MIC [21]: > 64 µg/mL; MIC [22]: > 64 µg/mL
> 64 µg/mL	0.5 µg/mL (≈ 0.786 µM)	0.5 µg/mL (≈ 0.786 µM)	0.25 µg/mL (≈ 0.393 µM)	> 64 µg/mL	> 64 µg/mL	> 64 µg/mL	> 64 µg/mL	0.25 µg/mL (≈ 0.393 µM)	0.25 µg/mL (≈ 0.393 µM)	< 0.12 µg/mL	0.25 µg/mL (≈ 0.393 µM)	0.25 µg/mL (≈ 0.393 µM)	0.25 µg/mL (≈ 0.393 µM)	0.25 µg/mL (≈ 0.393 µM)	0.25 µg/mL (≈ 0.393 µM)	< 0.12 µg/mL	0.25 µg/mL (≈ 0.393 µM)	0.5 µg/mL (≈ 0.786 µM)	< 0.12 µg/mL	COC(=O)c1c(Br)c(OC)cc(O)c1CSC[C@H](Nc1nc(-c2ccc([N+](=O)[O-])cc2)cs1)c1nc(C)no1	IC50 [23]: 60 µg/mL (≈ 94.3 µM); IC50 [24]: > 377 µM; MIC [25]: 0.25 µg/mL (≈ 0.393 µM); MIC [26]: 0.12 µg/mL (≈ 0.189 µM); MIC [27]: 0.12 µg/mL (≈ 0.189 µM); MIC [28]: 0.12 µg/mL (≈ 0.189 µM); MIC [21]: 0.25 µg/mL (≈ 0.393 µM); MIC [29]: 0.25 µg/mL (≈ 0.393 µM); MIC [22]: 0.5 µg/mL (≈ 0.786 µM)
> 64 µg/mL	2 µg/mL (≈ 3.27 µM)	2 µg/mL (≈ 3.27 µM)	1 µg/mL (≈ 1.63 µM)	> 64 µg/mL	> 64 µg/mL	> 64 µg/mL	> 64 µg/mL	1 µg/mL (≈ 1.63 µM)	1 µg/mL (≈ 1.63 µM)	1 µg/mL (≈ 1.63 µM)	2 µg/mL (≈ 3.27 µM)	1 µg/mL (≈ 1.63 µM)	1 µg/mL (≈ 1.63 µM)	1 µg/mL (≈ 1.63 µM)	1 µg/mL (≈ 1.63 µM)	1 µg/mL (≈ 1.63 µM)	1 µg/mL (≈ 1.63 µM)	2 µg/mL (≈ 3.27 µM)	0.5 µg/mL (≈ 0.816 µM)	COC(=O)c1c(Br)c(OC)cc(O)c1CSC[C@H](Nc1nc(-c2ccc([N+](=O)[O-])cc2)cs1)C(=O)OC	IC50 [23]: 15 µg/mL (≈ 24.5 µM); IC50 [24]: > 392 µM; MIC [21]: 1 µg/mL (≈ 1.63 µM); MIC [22]: 2 µg/mL (≈ 3.27 µM)
> 64 µg/mL	0.5 µg/mL (≈ 0.782 µM)	0.5 µg/mL (≈ 0.782 µM)	0.5 µg/mL (≈ 0.782 µM)	> 64 µg/mL	> 64 µg/mL	> 64 µg/mL	> 64 µg/mL	0.25 µg/mL (≈ 0.391 µM)	0.25 µg/mL (≈ 0.391 µM)	< 0.12 µg/mL	0.25 µg/mL (≈ 0.391 µM)	0.25 µg/mL (≈ 0.391 µM)	0.25 µg/mL (≈ 0.391 µM)	< 0.12 µg/mL	0.25 µg/mL (≈ 0.391 µM)	0.25 µg/mL (≈ 0.391 µM)	0.25 µg/mL (≈ 0.391 µM)	0.5 µg/mL (≈ 0.782 µM)	< 0.12 µg/mL	COC(=O)c1c(Br)c(OC)cc(O)c1CSC[C@H](Nc1nc(-c2ccc([N+](=O)[O-])cc2)cs1)C1=NOCCO1	IC50 [23]: 60 µg/mL (≈ 93.8 µM); IC50 [24]: > 375 µM; MIC [21]: < 0.12 µg/mL; MIC [22]: 0.5 µg/mL (≈ 0.782 µM)
